The values that follow come from PMC3736091 (Molecular cancer therapeutics, 2013).

Bounds are passed on as bounds.

One data set deals with PI4K. The note with it: read-out: Enzyme IC50 PI4K; purified enzyme; data previously reported; cited from earlier work.
The target of the next data set is ATR (Homo sapiens, UniProt Q13535). The settings on record: read-out: Enzyme IC50 ATR; purified enzyme; data previously reported; cited from earlier work.
A short description of data set [1]: Plasma and tumour concentrations in SW620 tumour-bearing nude mice. It counts as in vivo. Put shortly: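 Female CD-1 nude mice carried SW620 s.c. flank xenografts (1×10^7 cells) of ~650 mm³. Test compound was given at 50 mg/kg i.p. in equimolar phosphoric acid/saline, pH 4. The comparator ATM inhibitor was given at 10 mg/kg i.p. in phosphoric acid, 5% DMSO, 10% encapsin, pH 4. Dosing volume was 10 ml/kg. Plasma and tumour were sampled at 1 and 4 h and analysed by HPLC; the tumour detection limit was 0.5 μM.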

Data set [2] addresses ATM activity in SW620 cells (Homo sapiens, UniProt Q13315). Kind of data set: Inhibition of cellular ATM activity, SW620. Type of data set: cell-based. The note with it: 10 μM.
The subject of another data set is human tumour cell lines. The note with it: cited from earlier work.
The subject of another data set is PI3K. The settings on record: read-out: Enzyme IC50 PI3K; purified enzyme; data previously reported; cited from earlier work.
The next data set concerns the target ATM (Homo sapiens, UniProt Q13315). The settings on record: read-out: Enzyme IC50 ATM; purified enzyme; data previously reported; cited from earlier work.

Sequence of ATR (Q13535 whole entry): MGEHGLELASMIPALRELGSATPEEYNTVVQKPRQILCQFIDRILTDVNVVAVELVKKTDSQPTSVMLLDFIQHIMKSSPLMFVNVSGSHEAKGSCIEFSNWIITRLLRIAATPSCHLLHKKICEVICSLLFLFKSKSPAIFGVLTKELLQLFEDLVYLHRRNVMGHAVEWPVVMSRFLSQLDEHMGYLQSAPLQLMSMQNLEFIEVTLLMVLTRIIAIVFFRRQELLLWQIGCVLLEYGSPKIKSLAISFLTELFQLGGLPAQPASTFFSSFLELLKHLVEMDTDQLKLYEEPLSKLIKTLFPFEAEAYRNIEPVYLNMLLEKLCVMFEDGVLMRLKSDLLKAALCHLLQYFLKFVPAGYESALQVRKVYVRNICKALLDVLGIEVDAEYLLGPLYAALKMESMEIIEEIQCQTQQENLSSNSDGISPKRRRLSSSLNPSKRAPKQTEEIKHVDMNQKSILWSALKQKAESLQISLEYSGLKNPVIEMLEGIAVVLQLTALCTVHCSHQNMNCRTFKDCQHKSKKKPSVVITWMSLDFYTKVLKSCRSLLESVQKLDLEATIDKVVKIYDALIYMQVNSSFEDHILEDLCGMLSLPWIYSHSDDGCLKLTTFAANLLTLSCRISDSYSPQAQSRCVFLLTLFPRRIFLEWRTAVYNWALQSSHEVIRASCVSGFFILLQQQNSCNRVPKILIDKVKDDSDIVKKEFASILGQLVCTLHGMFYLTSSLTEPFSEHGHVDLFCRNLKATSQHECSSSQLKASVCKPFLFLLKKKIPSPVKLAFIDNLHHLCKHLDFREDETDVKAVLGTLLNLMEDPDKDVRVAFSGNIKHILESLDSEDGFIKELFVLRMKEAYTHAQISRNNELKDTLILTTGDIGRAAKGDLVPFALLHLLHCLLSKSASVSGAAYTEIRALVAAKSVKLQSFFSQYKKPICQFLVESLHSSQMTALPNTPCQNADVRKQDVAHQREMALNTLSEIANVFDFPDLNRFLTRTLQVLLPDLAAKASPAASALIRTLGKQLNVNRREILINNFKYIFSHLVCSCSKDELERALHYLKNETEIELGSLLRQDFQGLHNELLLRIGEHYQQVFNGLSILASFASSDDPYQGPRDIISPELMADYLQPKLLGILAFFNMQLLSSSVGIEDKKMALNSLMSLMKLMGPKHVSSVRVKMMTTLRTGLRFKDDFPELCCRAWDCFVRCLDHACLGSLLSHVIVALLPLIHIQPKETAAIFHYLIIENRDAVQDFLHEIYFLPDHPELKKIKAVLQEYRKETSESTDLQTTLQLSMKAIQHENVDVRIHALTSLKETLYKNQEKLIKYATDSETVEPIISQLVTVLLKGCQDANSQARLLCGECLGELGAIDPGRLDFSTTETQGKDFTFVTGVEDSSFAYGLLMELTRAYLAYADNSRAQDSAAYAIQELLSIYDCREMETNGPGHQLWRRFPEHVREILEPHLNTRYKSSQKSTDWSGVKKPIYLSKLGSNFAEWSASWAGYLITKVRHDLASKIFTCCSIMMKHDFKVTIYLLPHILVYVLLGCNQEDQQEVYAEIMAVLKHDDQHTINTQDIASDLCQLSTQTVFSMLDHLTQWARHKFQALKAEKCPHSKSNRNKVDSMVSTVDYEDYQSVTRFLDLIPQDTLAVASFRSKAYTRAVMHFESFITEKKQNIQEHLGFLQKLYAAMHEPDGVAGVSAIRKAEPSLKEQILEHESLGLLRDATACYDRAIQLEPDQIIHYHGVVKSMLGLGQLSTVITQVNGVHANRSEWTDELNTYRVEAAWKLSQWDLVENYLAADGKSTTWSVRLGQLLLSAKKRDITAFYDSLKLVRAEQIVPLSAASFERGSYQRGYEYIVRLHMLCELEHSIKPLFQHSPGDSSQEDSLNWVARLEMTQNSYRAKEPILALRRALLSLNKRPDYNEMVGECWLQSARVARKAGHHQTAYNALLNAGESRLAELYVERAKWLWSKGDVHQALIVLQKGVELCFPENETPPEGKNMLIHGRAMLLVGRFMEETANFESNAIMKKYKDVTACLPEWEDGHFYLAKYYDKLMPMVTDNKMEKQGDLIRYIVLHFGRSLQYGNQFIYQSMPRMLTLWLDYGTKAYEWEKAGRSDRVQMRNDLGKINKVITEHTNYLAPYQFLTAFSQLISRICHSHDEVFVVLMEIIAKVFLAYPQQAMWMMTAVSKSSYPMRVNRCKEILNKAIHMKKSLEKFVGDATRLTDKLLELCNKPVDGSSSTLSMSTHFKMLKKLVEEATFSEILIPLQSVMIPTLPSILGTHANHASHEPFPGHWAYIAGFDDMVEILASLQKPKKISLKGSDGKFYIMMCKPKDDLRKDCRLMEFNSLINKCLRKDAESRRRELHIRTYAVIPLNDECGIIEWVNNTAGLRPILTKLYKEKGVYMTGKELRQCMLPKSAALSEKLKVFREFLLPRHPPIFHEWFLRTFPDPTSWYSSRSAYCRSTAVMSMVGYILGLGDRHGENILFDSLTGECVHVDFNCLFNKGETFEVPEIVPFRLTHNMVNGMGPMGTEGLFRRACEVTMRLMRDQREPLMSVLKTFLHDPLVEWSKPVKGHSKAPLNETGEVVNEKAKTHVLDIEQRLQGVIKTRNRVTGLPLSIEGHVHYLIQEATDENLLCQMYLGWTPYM
Sequence of ATR (Q8WXE1 whole entry partner): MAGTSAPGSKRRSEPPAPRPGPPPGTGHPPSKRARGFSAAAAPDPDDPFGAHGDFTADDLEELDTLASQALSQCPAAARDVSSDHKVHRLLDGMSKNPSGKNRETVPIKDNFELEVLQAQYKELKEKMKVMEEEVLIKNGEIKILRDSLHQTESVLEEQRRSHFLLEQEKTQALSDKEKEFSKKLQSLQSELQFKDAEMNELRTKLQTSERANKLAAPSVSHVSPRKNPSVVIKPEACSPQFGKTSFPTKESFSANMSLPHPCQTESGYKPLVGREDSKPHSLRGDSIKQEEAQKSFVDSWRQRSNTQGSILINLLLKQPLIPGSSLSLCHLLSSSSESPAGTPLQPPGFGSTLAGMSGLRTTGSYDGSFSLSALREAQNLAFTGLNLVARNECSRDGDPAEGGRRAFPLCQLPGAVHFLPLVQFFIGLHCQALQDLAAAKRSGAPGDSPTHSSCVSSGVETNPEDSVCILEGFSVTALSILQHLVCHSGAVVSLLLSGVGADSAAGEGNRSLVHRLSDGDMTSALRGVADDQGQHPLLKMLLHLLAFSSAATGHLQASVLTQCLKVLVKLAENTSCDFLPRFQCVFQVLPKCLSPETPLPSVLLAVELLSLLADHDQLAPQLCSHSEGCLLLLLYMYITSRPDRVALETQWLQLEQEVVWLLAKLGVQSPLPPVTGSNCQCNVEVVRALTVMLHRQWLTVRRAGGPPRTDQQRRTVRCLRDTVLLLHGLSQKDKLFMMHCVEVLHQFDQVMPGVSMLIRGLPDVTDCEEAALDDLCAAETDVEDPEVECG

Regarding `O=c1cc(-c2cccc3c2Sc2ccccc2S3)oc(N2CCOCC2)c1` [KU55933], the IC50 – broadly, the point on the concentration scale where inhibition reaches its midpoint – with PI4K was > 10 µM; on ATR it was > 10 µM; with PI3K, 1.7 µM. Also, in data set [1] (10 mg/kg i.p., SW620 xenograft, below limit of detection), the Tumour concentration is < 0.5 µM. The Plasma concentration entry in data set [1] (single dose 10 mg/kg i.p., SW620-bearing nude mice) is recorded as “over 1 μM”. Moreover, the “Inhibition of ATM activity” value in data set [2] is reported as “substantially inhibited ATM activity”. Moreover, the “Concentration needed to induce in vitro chemo- and radio-sensitisation” value with human tumour cell lines is 10 µM.

As to `O=c1cc(N2CCOCC2)oc2c(-c3ccccc3)cccc12` [LY294002], the half-maximal inhibitory concentration (IC50) on ATM was > 100 µM; on ATR it was 100 µM.
